Measured values published in PMC9299520 (Nature structural & molecular biology, 2022).

Tests used:
5-HT5AR [1] = target: T1, 5-HT5AR (Homo sapiens, UniProt P47898); assay: BRET2 Gi1-activation assay, WT 5-HT5AR; assay type: cell-based; settings: normalized to % of 5-HT
5-HT5AR [2] = target: T1, 5-HT5AR; assay: BRET1 miniGi recruitment assay; assay type: cell-based; settings: wild type 5-HT5AR
In short: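 Transfected cells were plated after at least 24 h onto poly-lysine-coated plates in DMEM with 1% dialyzed FBS, at 40,000 cells/well, and left overnight. They were washed with HBSS/20 mM HEPES pH 7.4, then given coelenterazine h (5 μM final) and test compound dilutions with 0.3% BSA and 0.03% ascorbic acid. After 10 min at room temperature, emissions at 485 and 530 nm were read, and eYFP/Rluc BRET ratio was plotted against concentration.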

mutant 5-HT5AR [3] = assay: BRET2 Gi1-activation assay, mutant 5-HT5ARs; assay type: cell-based, human; settings: for effect on Gi1 activation: mutants S204A and S204G
mutant 5-HT5AR [4] = target: mutant 5-HT5AR (Homo sapiens, UniProt P47898, E305A); assay: BRET2 Gi1-activation assay, mutant 5-HT5ARs; assay type: cell-based; settings: mutant E305A
mutant 5-HT5AR (Homo sapiens, UniProt P47898, E305A), sequence (P47898 whole entry E305A): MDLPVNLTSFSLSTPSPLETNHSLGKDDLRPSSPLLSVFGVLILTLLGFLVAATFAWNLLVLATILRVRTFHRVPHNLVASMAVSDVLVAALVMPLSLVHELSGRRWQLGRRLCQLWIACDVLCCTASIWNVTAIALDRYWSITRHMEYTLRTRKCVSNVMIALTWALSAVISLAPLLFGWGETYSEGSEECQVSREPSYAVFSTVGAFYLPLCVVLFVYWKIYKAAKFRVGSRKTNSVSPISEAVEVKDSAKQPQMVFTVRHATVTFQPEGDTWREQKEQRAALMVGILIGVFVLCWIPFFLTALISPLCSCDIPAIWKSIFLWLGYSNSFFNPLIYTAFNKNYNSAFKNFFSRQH

mutant 5-HT5AR [5] = target: mutant 5-HT5AR (Homo sapiens, UniProt P47898, S204C); assay: BRET2 Gi1-activation assay, mutant 5-HT5ARs; assay type: cell-based; settings: mutant S204C
mutant 5-HT5AR (Homo sapiens, UniProt P47898, S204C), sequence (P47898 whole entry S204C): as the sequence (P47898 whole entry E305A) above, with S204C, A305E counted along it

mutant 5-HT5AR [6] = target: mutant 5-HT5AR (Homo sapiens, UniProt P47898, A227L); assay: BRET2 Gi1-activation assay, mutant 5-HT5ARs; assay type: cell-based; settings: mutant A227L versus WT
mutant 5-HT5AR (Homo sapiens, UniProt P47898, A227L), sequence (P47898 whole entry A227L): as the sequence (P47898 whole entry E305A) above, with A227L, A305E counted along it

T1 sequence (P47898 whole entry): as the sequence (P47898 whole entry E305A) above, with A305E counted along it

Structure (SMILES) | agonist type for Gi signaling (5-HT5AR [1]) | miniGi recruitment (5-HT5AR [2]) | effect on Gi1 activation (mutant 5-HT5AR [3]) | effect on activation of Gi1 signaling (mutant 5-HT5AR [4]) | effect on Gi1 activation (mutant 5-HT5AR [5]) | increase of efficacy of Gi1 activation (mutant 5-HT5AR [6]) | improvement of potency of Gi1 activation (mutant 5-HT5AR [3]; {})
CC[C@@H](CO)NC(=O)[C@@H]1C=C2c3cccc4[nH]cc(c34)C[C@H]2N(C)C1 [methylergometrine] | full agonist |  |  |  |  |  | 
NCCc1c[nH]c2ccc(C(N)=O)cc12 [5-CT, 5-carboxamidotryptamine] | full agonist | unable to efficiently recruit miniGi | dramatically reduced the potency | failed to show a large effect | severely affected |  | 
NCCc1c[nH]c2ccc(O)cc12 [5-HT, 5-hydroxytryptamine] |  |  | modest effects on both the potency and efficacy |  | severely affected | 20% | more than 30 fold
